This passage reports ED50 and ED40 results from ChEMBL document CHEMBL1124197, “3-[1-(2-Benzoxazolyl)hydrazino]propanenitrile derivatives: inhibitors of immune complex induced inflammation” (1988).

The test system of assay [1] is Rattus norvegicus. Put plainly: Effect in rat pleural Carrageenan test (exudate white blood cells (WBC)); No significant effect at 28 umol/kg (Not active). In kind it is functional, organism-based.
The species named for assay [2] is Rattus norvegicus. Put plainly: Effect in rat pleural Carrageenan test (exudate volume). In kind it is functional.
Assay [3] deals with Rattus norvegicus. Briefly: Inhibition of pleural reverse passive Arthus reactions (exudate white blood cells (WBC)); No significant inhibition at 56 umol/kg (Inactive). In kind it is functional, organism-based. Summed up: (§1)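 Fasted male rats were given BSA intravenously, then about 1 h later rabbit anti-BSA intrapleurally. Oral dosing was 30 min before the challenge. After 4 h the rats were killed and pleural exudate fluid volume and white blood cell accumulation were determined. ED50 with 95% confidence limits came from least-squares regression.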

The subject of assay [4] is Rattus norvegicus. Briefly: Effective dose of compound for 40% inhibition of rat dermal reverse passive Arthus reaction (RPAR) on peroral administration; No significant inhibition at 56 umol/kg (Inactive). In kind it is functional, organism-based. Summed up: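 Fasted male rats received BSA intravenously and about 1 h later a challenge of rabbit anti-BSA given intradermally. Compound was dosed orally 30 min before the challenge. Rats were killed 4 h later and dermal lesion size was measured. ED40 with 95% confidence limits came from least-squares regression.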

Assay [5] relates to Rattus norvegicus. Put plainly: Inhibition of pleural reverse passive Arthus reactions (RPAR) in rat (exudate volume); No significant inhibition at 56 umol/kg (Inactive). In kind it is functional, organism-based. The method, boiled down: as §1

SMILES strings stand for the structures. Active and inactive are the calls of the source. No cut-off for these calls is given here.

`COc1ccc2c(c1)c(CC(=O)O)c(C)n2C(=O)c1ccc(Cl)cc1` [INDOMETHACIN]: the ED50 result with Rattus norvegicus [1], in the assay with Rattus norvegicus [3] and with Rattus norvegicus [5] was “inactive” in each case. Besides, the 50% effective dose (ED50) in the assay filed under Rattus norvegicus [2] came out at 1.1 µmol/kg. Further, the ED40 result with Rattus norvegicus [4] was “inactive”.

A word on the ED50: it is the midpoint of the dose-response relation.
